This sample holds only a part of the variants without activity.
B1: tRNA (parent)
chain: GUUCCGUUGGCGUAAUGGUAACGCGUCUCCCUCCUAAGGAGAAGACUGCGGGUUCGAGUCCCGUACGGAACG

Variants of: B1
Experiment: yeast fitness relative to wild type (ratio to wild type); higher = fitter; tRNA-Arg(CCU), competitive growth, 37 C, YPD
Method in brief: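 A pool of Saccharomyces cerevisiae strains, each with a tRNA-Arg(CCU) gene variant at the native genomic locus, was competed in YPD at 37°C for 24 hours across six parallel replicates. The variants had been chemically synthesised at a 3% per-site mutation rate over 69 sites, and gene amplicons before and after competition were read by 100-nucleotide paired-end sequencing. Darwinian fitness relative to wild type rested on changes in genotype frequencies. Genotypes required ≥ 100 starting reads, and estimates < 0.5 were set to 0.5.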
Work on G48A C55A G58C yielded a yeast fitness of 0.516.
U47A U59C gave a yeast fitness of 0.873.
In the case of C46U G52A, the yeast fitness is reported as 0.729.
For C46U G52C, the yeast fitness was 0.614.
Work on C46U C55A C66U yielded a yeast fitness of 0.555.
In the case of G48C C49G, the yeast fitness is reported as 0.621.
In the case of C46A U53C, the yeast fitness is reported as 0.865.
With C46U U53C A70U the yeast fitness was 0.608.
Variant U47G C62G A69C has a yeast fitness of 0.508.
With U47G C62G A69U the yeast fitness was 0.545.
G48A G68U A70C gave a yeast fitness of 0.809.
With C46U G50A the yeast fitness was 0.965.
In the case of G48A G63A A65C, the yeast fitness is reported as no more than 0.5.
In the case of C46U C55A G56C, the yeast fitness is reported as 0.561.
U47C C55G gave a yeast fitness of 0.733.
For U47C C55U, the yeast fitness was 0.796.
U47C C55A showed a yeast fitness of 0.699.
A45U G56C A57G G68U gave a yeast fitness of no more than 0.5.
C46U A69G showed a yeast fitness of 0.894.
In the case of G48A G67U, the yeast fitness is reported as 0.9.
C46G A70C gave a yeast fitness of 0.923.
For C46G A70U, the yeast fitness was 0.976.
C46G A70G gave a yeast fitness of 1.03.
Work on U47C G51C U59C yielded a yeast fitness of no more than 0.5.
G48A C60G G63C showed a yeast fitness of no more than 0.5.
With G48A C55G C62U the yeast fitness was no more than 0.5.
In the case of U47C A57U A65U, the yeast fitness is reported as 0.567.
C46A C55A G63A showed a yeast fitness of 0.575.
For U47G G63A, the yeast fitness was 0.561.
For U47C G56A, the yeast fitness was 0.999.
With A45U C61G the yeast fitness was 0.569.
Work on G48A yielded a yeast fitness of 0.982.
Variant G48C has a yeast fitness of 0.977.
Variant G48A C60U A65U has a yeast fitness of 0.726.
For G48A C62G A69U, the yeast fitness was 1.03.
C46G G63A gave a yeast fitness of 0.798.
Work on U47A C60U G63C A69U yielded a yeast fitness of no more than 0.5.
In the case of G48A C61G A65C, the yeast fitness is reported as no more than 0.5.
With C46U G48A the yeast fitness was 0.93.
U47C C66U A69C gave a yeast fitness of 0.675.
C46A G52C G63A A65U gave a yeast fitness of no more than 0.5.
Work on C46G C62U yielded a yeast fitness of 0.982.
Variant C46G C62G has a yeast fitness of 0.786.
In the case of A45U G63A, the yeast fitness is reported as 0.843.
For C46U U59A C61G C66U, the yeast fitness was 0.649.
For G48A C61G A70C, the yeast fitness was 0.531.
For C46A G58C C66U, the yeast fitness was 0.998.
C46G U53C gave a yeast fitness of 0.903.
U47G C60U showed a yeast fitness of 0.548.
U47G C60G showed a yeast fitness of 0.675.
Variant G48C A65G has a yeast fitness of 1.01.
G48C A65U showed a yeast fitness of 0.75.
For C46U U54C A57G, the yeast fitness was 0.622.
With C46G U54C C60A C62A the yeast fitness was no more than 0.5.
With U47G C60G C62A A65G the yeast fitness was no more than 0.5.
C46A U54G gave a yeast fitness of 0.544.
With G48A U59C the yeast fitness was 0.934.
For G48A G51C C60A U64C, the yeast fitness was 0.853.
U47C U59A A65C A70C gave a yeast fitness of no more than 0.5.
With U47A G48C the yeast fitness was 0.82.
C46A C61G showed a yeast fitness of 0.637.
C46A C61A showed a yeast fitness of 0.758.
A45U C49U gave a yeast fitness of 1.07.
Work on C46U G51C C66G yielded a yeast fitness of no more than 0.5.
Work on C46U C55A G56C A65G yielded a yeast fitness of no more than 0.5.
Work on G48A G50U U54G A70U yielded a yeast fitness of no more than 0.5.
U47A C55G C61U showed a yeast fitness of 0.522.
Work on C46U C60A yielded a yeast fitness of 0.543.
In the case of C46U C60U, the yeast fitness is reported as 0.807.
For C46U C60G, the yeast fitness was 0.627.
With A45U G58A the yeast fitness was 0.907.
With A45U C62A the yeast fitness was 0.655.
With C46A G63A the yeast fitness was 0.949.
C46A G63U showed a yeast fitness of 0.764.
For C46A G52A G58C, the yeast fitness was 0.742.
For G48A C60G A70C, the yeast fitness was no more than 0.5.
In the case of A45U C49G C55G G67C, the yeast fitness is reported as 0.532.
Work on C46U G51C yielded a yeast fitness of 0.571.
For G48A C62A, the yeast fitness was 0.978.
Work on C46G C49A yielded a yeast fitness of 0.7.
With C46G C49U the yeast fitness was 0.981.
C46G C49G gave a yeast fitness of 0.966.
U47A A69U gave a yeast fitness of 0.984.
For G48C A57C, the yeast fitness was 0.594.

Source: the RNAGym collection of RNA variant scans (doi:10.1126/science.aae0568)
